This note sets out measurements from ChEMBL document CHEMBL1141261, “Eremophilane sesquiterpenes from Ligularia macrophylla” (J Nat Prod, 2007).

The subject of one assay is MCF7. Briefly: Cytotoxicity against human MCF7 cells. In kind it is functional, cell-based. Put shortly: (§1)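 Test samples were dissolved in DMSO and diluted into culture medium to a final DMSO level of ≤1% (v/v). Human lung carcinoma A-549 and breast adenocarcinoma MCF-7 lines were used. Cell culture and the remaining steps followed an earlier published protocol.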
The test system of a further assay is A549. Briefly: Cytotoxicity against human A549 cells. The assay is classed as functional, cell-based. Put shortly: as §1

≈ marks a conversion by molar mass, not a printed value.

As for `Cc1coc2cc3c(c(C)c12)[C@@H](C)CCC3=O`, the values for the EC50 in the assay on MCF7 and in the assay on A549 were 15.2 µg/mL (≈ 66.6 µM) and 11.9 µg/mL (≈ 52.1 µM), respectively.
With `Cc1cc2c(C)coc2cc1[C@H](C)CCC=O`, the EC50 in the assay with MCF7 was above 20 µg/mL; with A549 it was 10 µg/mL (≈ 43.4 µM).
The like results for `C/C=C(/CO)C(=O)O[C@@H]1c2c(C)coc2C[C@@]23O[C@@H]2CC[C@H](C)[C@@]13C` were, in that order, 17.3 µg/mL (≈ 49.9 µM) and above 20 µg/mL.
With `C/C=C(/C)C(=O)O[C@@H]1c2c(C)coc2C[C@]23O[C@H]2CC[C@H](C)[C@@]13C`, the results for the half-maximal effective concentration (EC50) with MCF7 and with A549 were above 20 µg/mL and 9.4 µg/mL (≈ 28.4 µM), respectively.
The like results for `C/C=C(/C)C(=O)O[C@H]1c2c(C)coc2C[C@H]2C(=O)CC[C@H](C)[C@]21C` were, in that order, at least 20 µg/mL and at least 20 µg/mL.
The like results for `Cc1coc2c1[C@@H](O)[C@]1(C)[C@@H](C)CC[C@@H]3O[C@@]31C2` were, in that order, at least 20 µg/mL and at least 20 µg/mL.
For `Cc1coc2cc3c(c(C)c12)[C@@H](C)CC[C@@H]3O` the same measures were 15.2 µg/mL (≈ 66 µM) and 13.8 µg/mL (≈ 59.9 µM).
As to `CC(C=O)C1=C[C@@]2(C)C(=CC1=O)[C@H](O)CC[C@@H]2C` (mixture of isomers), the EC50 in the assay on MCF7 is above 20 µg/mL; with A549, 18.4 µg/mL.
The like results for `Cc1cc2c(C)coc2c2c1CCCC2C` (stereo not drawn) [FARFUGIN A] were, in that order, 13.6 µg/mL (≈ 63.5 µM) and 10.9 µg/mL (≈ 50.9 µM).
